Screening results from PubChem.
Compounds with a hit are over-represented: about 2.1% of the library has one in this group of screens.
Runt-CBFb FRET – inhibitors of RUNX1 Runt–CBFb binding, primary screen, biochemical, FRET, Cerulean-Runt, Venus-CBFb, uHTS; Runt-related transcription factor 1 (Homo sapiens) + Core-binding factor subunit beta …; Cerulean-Runt/Venus-CBFb FRET ratio 530/480, 1 h; 0.46% of 220,000 active; inhibition, % at 20 µM;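 active = inhibition over about 50% at 20 µM in the single-dose screen, limit read from the data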;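 note: 0% = DMSO wells and 100% = excess unlabeled CBFb competitor control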
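Schedule: protein complex preformed 1 h, compound exposure 1 h, room temperature, dark; test system: Cerulean-labeled Runt domain protein; amount: 100 nM per protein; buffer or medium: Tris 50 mM pH 7.5, KCl, K2SO4, 0.01% BSA; read-out: loss of energy transfer signal; detection: FRET fluorescence; controls: 5 µM unlabeled CBFb as full-inhibition high control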
RanGTP-Imp inh – inhibitors of RanGTP-importin-beta interaction, primary screen, biochemical, FRET, CFP-Ran, YFP-importin-beta, homogeneous. Ran GTPase (GTP-bound) - importin-beta complex. cell-free CFP-Ran/YFP-importin-beta FRET ratio. inhibition, % (concentration not given with the values). 1.1% of 300,000 active;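 active = more than half of the replicate wells show a fall in the fluorescence ratio signal beyond about 16%, limit read from the data, passing the limit was not always enough; inconclusive = exactly half of the replicate wells pass the set limit; inactive = fewer than half of replicates pass the limit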;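 note: 0% = DMSO wells and 100% = Ran loaded with GDP instead of GTP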
Runt-SMMHC FRET – inhibitors of RUNX1 Runt–CBFb-SMMHC binding, primary screen, biochemical, FRET, Cerulean-Runt, Venus-CBFb-SMMHC, uHTS | AID 1434, 2008 | Runt-related transcription factor 1 (Homo sapiens) + Core-binding factor subunit beta … | 0.74% of 220,000 active | Cerulean-Runt/Venus-CBFb-SMMHC FRET ratio 530/480, 1 h | inhibition, % at 20 µM;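 active = mean inhibition across duplicate retests at 20 µM reaching about 50%, limit read from the data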;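 note: 0% = DMSO wells and 100% = wells with excess untagged CBFb-SMMHC; inhibitors lower the FRET ratio by blocking Runt binding to CBFb-SMMHC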
p97 inhibitor – inhibitors of human p97 ATPase, primary screen, biochemical; recombinant p97 ATPase, Kinase-Glo ATP luminescence, 3 h; inhibition, % at 8 µM; 0.42% of 220,000 active; AID 1481, 2009; in the data active = inhibition above about 15%;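 note: 0% = DMSO vehicle and 100% = wells lacking enzyme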
Target sequence (P55072 whole entry, looked up): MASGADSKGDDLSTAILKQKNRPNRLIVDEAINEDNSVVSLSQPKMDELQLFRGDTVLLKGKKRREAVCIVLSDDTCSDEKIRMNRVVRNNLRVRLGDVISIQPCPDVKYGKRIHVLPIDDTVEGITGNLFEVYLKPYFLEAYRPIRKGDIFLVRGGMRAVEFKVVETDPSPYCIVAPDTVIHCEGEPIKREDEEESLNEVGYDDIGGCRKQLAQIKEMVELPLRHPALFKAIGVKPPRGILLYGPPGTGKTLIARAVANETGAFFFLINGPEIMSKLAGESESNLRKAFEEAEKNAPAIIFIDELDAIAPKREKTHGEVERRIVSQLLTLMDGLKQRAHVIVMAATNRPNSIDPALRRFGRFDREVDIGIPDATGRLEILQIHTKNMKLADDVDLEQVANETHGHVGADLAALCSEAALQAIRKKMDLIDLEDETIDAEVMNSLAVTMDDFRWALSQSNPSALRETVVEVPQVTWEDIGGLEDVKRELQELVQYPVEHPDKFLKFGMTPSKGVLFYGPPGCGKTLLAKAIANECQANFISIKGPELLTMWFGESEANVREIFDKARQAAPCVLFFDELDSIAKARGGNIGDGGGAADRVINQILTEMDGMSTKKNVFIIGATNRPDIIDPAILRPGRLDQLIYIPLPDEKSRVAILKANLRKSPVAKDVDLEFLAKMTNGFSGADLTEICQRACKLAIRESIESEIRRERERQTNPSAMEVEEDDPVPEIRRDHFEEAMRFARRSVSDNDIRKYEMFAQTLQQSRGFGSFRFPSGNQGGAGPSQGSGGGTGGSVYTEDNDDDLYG
Tb hexokinase – Trypanosoma brucei hexokinase 1 inhibitors, primary screen, biochemical, G6PDH-coupled NADH absorbance, MLSCN library. recombinant TbHK1, G6PDH-coupled NADH A340. 0.11% of 220,000 active. inhibition, % at 10 µM;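 active = inhibition of 50% or more in the single-dose primary screen; inactive = inhibition below 50%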
Hck-Nef inh – inhibitors of Nef-activated human Hck kinase, primary screen, biochemical, Z-Lyte FRET, 384-well, Hck-YEEI | inhibition, % at 20 µM | Recombinant Hck-YEEI plus Nef, Z-Lyte FRET kinase assay | Tyrosine-protein kinase HCK (Homo sapiens), P08631 | 0.68% of 220,000 active;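 active = Hck-Nef kinase inhibition above about 50%, limit read from the data; inactive = inhibition below that limit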;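 note: 0% = DMSO with Hck plus Nef and 100% = Hck alone without Nef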
YIC FRET counter – YIC intramolecular FRET probe signal interference, dose response, counter-screen for RanGTP-importin-beta inhibitor project, biochemical, fluorescence FRET | shares compounds with RanGTP-Imp inh | Purified YIC probe, intramolecular FRET ratio YFP/CFP | IC50, µM | 40% of 1,000 active | AID 435026, 2010;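 active = fitted half-maximal inhibitory concentration no more than tenfold above the top dose tested; inconclusive = flat fit with 30 to 70% activity, or poor fit; inactive = half-maximal concentration beyond tenfold above the top dose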
An asterisk follows results filed as active.

What do the screens show for `CCc1ccc(C2C3=C(CC(C)(C)CC3=O)Nc3c2c(=O)[nH]c2nc(C)nn32)cc1` (stereo unspecified)?
Runt-CBFb FRET: 62*; RanGTP-Imp inh: 40*; p97 inhibitor: -3; Tb hexokinase: -10; Hck-Nef inh: 0; YIC FRET counter: 7.1*

How did C=CCOc1c(Br)cc(CNc2ccc(NC(=O)C(C)C)c(OC)c2)cc1OC do in these assays?
Runt-CBFb FRET: -14; RanGTP-Imp inh: 27*; Runt-SMMHC FRET: -37; p97 inhibitor: 0; Tb hexokinase: -8; Hck-Nef inh: -1; YIC FRET counter: >50

Results for COCc1cc(CN2CCN(C)CC2)c(O)c2ncccc12 ?
Runt-CBFb FRET: 0; RanGTP-Imp inh: 26*; Runt-SMMHC FRET: -14; p97 inhibitor: 3; Tb hexokinase: 3; Hck-Nef inh: 4; YIC FRET counter: >50

How did COCC(=O)Nc1nnc(COc2ccc(Cl)cc2)s1 do in these assays?
Runt-CBFb FRET: 0; RanGTP-Imp inh: 26*; Runt-SMMHC FRET: -4; p97 inhibitor: 2; Tb hexokinase: 4; Hck-Nef inh: 5; YIC FRET counter: >50

What do the screens show for `CC(C)Sc1nnc(CNC(=O)C23CC4CC(CC(C4)C2)C3)n1C1CCCCC1`?
Runt-CBFb FRET: -8; RanGTP-Imp inh: 20*; Runt-SMMHC FRET: -6; p97 inhibitor: 6; Tb hexokinase: -6; Hck-Nef inh: 0; YIC FRET counter: >50

Results for COc1c2ccccc2nc2ccccc12 ?
RanGTP-Imp inh: 41*; YIC FRET counter: 14*

What do the screens show for `CC(C)Oc1ccc2c3c(c(=O)oc2c1)CCC3`?
Runt-CBFb FRET: -3; RanGTP-Imp inh: 3; Runt-SMMHC FRET: 0; p97 inhibitor: -8; Tb hexokinase: -15; Hck-Nef inh: 2

How did CCc1ccc(C(=O)CSc2ncn[nH]2)cc1 do in these assays?
Runt-CBFb FRET: 1; RanGTP-Imp inh: 18*; Runt-SMMHC FRET: -3; p97 inhibitor: 0; Tb hexokinase: 16; Hck-Nef inh: 1; YIC FRET counter: >50

Results for COC(=O)Cc1c(C)c2ccc(OCC(C)=O)c(C)c2oc1=O ?
Runt-CBFb FRET: 1; RanGTP-Imp inh: 0; Runt-SMMHC FRET: -5; p97 inhibitor: 0; Tb hexokinase: -20; Hck-Nef inh: -9

What do the screens show for `O=C(N/N=C/c1cccnc1)c1cccc(NC(=O)c2ccc(Cl)cc2)c1`?
RanGTP-Imp inh: 0

How did Cc1ccc(-c2nc3cc(N)ccc3o2)cc1 do in these assays?
Runt-CBFb FRET: -2; RanGTP-Imp inh: 21*; Runt-SMMHC FRET: -5; p97 inhibitor: 3; Tb hexokinase: -13; Hck-Nef inh: 0; YIC FRET counter: >50

How did N#Cc1ccccc1NC(=O)C1CC(=O)N(c2ccc3c4c(cccc24)CC3)C1 (stereo unspecified) do in these assays?
Runt-CBFb FRET: -1; RanGTP-Imp inh: 22*; Runt-SMMHC FRET: 2; p97 inhibitor: -2; Tb hexokinase: 29; Hck-Nef inh: 3; YIC FRET counter: >50

How did NC(=O)c1csc(-c2ccncc2)n1 do in these assays?
Runt-CBFb FRET: 1; RanGTP-Imp inh: 2; Runt-SMMHC FRET: 3; p97 inhibitor: 2; Tb hexokinase: -2; Hck-Nef inh: 1

What do the screens show for `CCOC(=O)/C(C#N)=C\c1ccc(N2CCN(C)CC2)cc1`?
Runt-CBFb FRET: 14; RanGTP-Imp inh: 21*; Runt-SMMHC FRET: 44; p97 inhibitor: 3; Tb hexokinase: -20; Hck-Nef inh: 29; YIC FRET counter: 16*

How did N#CC1=C(N)SC(N)=C(C#N)C1c1cccc(O)c1 do in these assays?
Runt-CBFb FRET: 23; RanGTP-Imp inh: 22*; Runt-SMMHC FRET: 32; p97 inhibitor: 9; Tb hexokinase: -11; Hck-Nef inh: 4; YIC FRET counter: >50

What do the screens show for `CC(C)c1cc(CN2CCN(CCC#N)CC2)cc(C(C)C)c1O`?
Runt-CBFb FRET: -1; RanGTP-Imp inh: 0; Runt-SMMHC FRET: 5; p97 inhibitor: 2; Tb hexokinase: 2; Hck-Nef inh: 2

What do the screens show for `COC(=O)/C(C#N)=C/c1c(N2CCCCCC2)nc2ccccn2c1=O`?
RanGTP-Imp inh: 4

How did Cc1ccc(N2C(=O)CN(Cc3ccccc3)C2=S)cc1C do in these assays?
RanGTP-Imp inh: -2

Results for CCN(CC)c1ccc(C2C(C(=O)Nc3ccccn3)=C(C)NC3=C2C(=O)CC(C)(C)C3)cc1 (stereo unspecified) ?
Runt-CBFb FRET: 4; RanGTP-Imp inh: 2; Runt-SMMHC FRET: 35; p97 inhibitor: -5; Tb hexokinase: -5; Hck-Nef inh: 1

Results for CC(Oc1cc(-c2ccccc2)cc2ccccc12)C(=O)N1CCOCC1 (stereo unspecified) ?
Runt-CBFb FRET: -1; RanGTP-Imp inh: 2; Runt-SMMHC FRET: -9; p97 inhibitor: -2; Tb hexokinase: -12; Hck-Nef inh: -2

How did CC1CN(Cc2cc(=O)oc3cc(O)ccc23)CC(C)O1 (stereo unspecified) do in these assays?
RanGTP-Imp inh: 19*; YIC FRET counter: 16*

Results for CC(=O)Nc1cc(C(=O)N(C)Cc2ccco2)ccc1Sc1ccc(Cl)cc1 ?
Runt-CBFb FRET: -1; RanGTP-Imp inh: 18*; Runt-SMMHC FRET: -2; p97 inhibitor: -6; Tb hexokinase: -2; Hck-Nef inh: 3; YIC FRET counter: >50

What do the screens show for `CCOC(=O)C1(CCc2ccccc2)CCN(Cc2ccccn2)CC1`?
Runt-CBFb FRET: 2; RanGTP-Imp inh: 17*; Runt-SMMHC FRET: 0; p97 inhibitor: -3; Tb hexokinase: -9; Hck-Nef inh: -1; YIC FRET counter: >50

Results for O=C(c1ccc2ccccc2c1)C1CCCN(C(=O)c2noc3c2CCCC3)C1 (stereo unspecified) ?
Runt-CBFb FRET: 0; RanGTP-Imp inh: 0; Runt-SMMHC FRET: -7; p97 inhibitor: -7; Tb hexokinase: 2; Hck-Nef inh: 13

How did CCn1cc(C(=O)NCC2CCCO2)c2cc(OC)c(OC)cc2c1=O (stereo unspecified) do in these assays?
Runt-CBFb FRET: -2; RanGTP-Imp inh: -5; Runt-SMMHC FRET: 2; p97 inhibitor: 4; Tb hexokinase: -8; Hck-Nef inh: 2
